The nature of data set [1]: Initial rates of formation of metabolic intermediate Cytochrome P-450 at compound concentration of 30 uM. It counts as ADME. The essentials:
(§1)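 Rabbit liver microsomes at 2 mg protein/mL with 0.1 mM EDTA, 37 °C, substrate 30 μM. Complex formation started with 0.4 mM NADPH and followed by dual-wavelength absorbance, 457 vs 500 nm. Initial rate is the initial slope, ΔA×10^4 per nmol P-450 per min. Extent is the plateau absorbance. Lag is the time from NADPH addition to first 457-nm chromophore. Triplicate or single runs.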

Data set [2] in a line: Initial rates of formation of metabolic intermediate Cytochrome P-450 with compound concentration of 150 uM. It counts as ADME. In a few lines: (§2)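 Cross-inhibition in NADPH-supplemented rabbit liver microsomes at 37 °C. Preincubation with amine at 30, 150 or 300 μM while 457-nm complex formation was monitored. Once it plateaued (6–8 min), racemic hydroxylamine was added at 300 μM. Initial rate and plateau extent were read from ΔA457–500 nm vs time, per nmol P-450.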

Data set [3] can be described thus: Initial rates of formation of metabolic intermediate Cytochrome P-450 with compound concentration of 30 uM. It counts as ADME. In a few lines:
as §2

Data set [4] is described as follows: Initial rates of formation of metabolic intermediate Cytochrome P-450 with compound concentration of 300 uM. It counts as ADME. The essentials:
as §2

Data set [5] in a line: Extent rates of formation of metabolic intermediate Cytochrome P-450 at compound concentration of 30 uM. Type of data set: ADME. In a few lines: as §1
Data set [6] is described as follows: Lag time between the addition of compound (30 uM) and the first appearance of chromophore. It counts as ADME. In a few lines:
as §1

The nature of data set [7]: Initial rates of formation of metabolic intermediate Cytochrome P-450 at compound concentration of 3.75-120 uM. It counts as ADME. In a few lines:
(§3)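 Rabbit liver microsomes at 2 mg protein/mL with 0.1 mM EDTA, 37 °C, NADPH-dependent. Substrate tested at several concentrations. ΔA457–500 nm followed against time. Rate is the initial slope per nmol P-450 per min; extent is the plateau absorbance. Runs disturbed by a transient 450-nm species were discarded.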

Data set [8] is described as follows: Extent rates of formation of metabolic intermediate Cytochrome P-450 at compound concentration of 3.75-120 uM. Type of data set: ADME. The essentials:
as §3

For data set [9], the target named is T1, Cytochrome P450 2C19 (Homo sapiens, UniProt P33261). The data set is described as follows: Apparent binding affinity constant of compound (10.8-60.0) for Cytochrome P450. Type of data set: ADME, Oryctolagus cuniculus. Particulars: read-out: Ks.
T1 sequence (P33261 whole entry): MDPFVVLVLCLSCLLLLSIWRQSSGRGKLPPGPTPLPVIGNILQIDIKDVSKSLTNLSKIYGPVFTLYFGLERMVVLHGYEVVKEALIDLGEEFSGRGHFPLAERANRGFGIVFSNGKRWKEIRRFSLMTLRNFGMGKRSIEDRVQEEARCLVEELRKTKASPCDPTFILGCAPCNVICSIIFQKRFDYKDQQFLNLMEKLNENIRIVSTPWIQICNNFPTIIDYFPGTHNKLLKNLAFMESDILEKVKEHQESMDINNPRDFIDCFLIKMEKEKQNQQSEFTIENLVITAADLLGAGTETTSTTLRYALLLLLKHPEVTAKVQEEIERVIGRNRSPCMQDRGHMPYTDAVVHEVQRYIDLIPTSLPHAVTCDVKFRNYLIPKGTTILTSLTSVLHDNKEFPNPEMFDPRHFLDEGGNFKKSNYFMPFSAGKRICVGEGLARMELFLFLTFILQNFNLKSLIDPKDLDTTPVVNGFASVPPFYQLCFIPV
For data set [10], the target named is T1, Cytochrome P450 2C19. The data set is described as follows: Inhibitory effect in formation of metabolic intermediate complex between Cytochrome P450 and racemic compound 2 initially, on preincubation with Racemic compound 2 (300 uM) at 150 uM. Type of data set: ADME, Oryctolagus cuniculus. As to conditions: rabbit. In a few lines: as §2
In data set [11] the target is T1, Cytochrome P450 2C19. The experiment in a line: Inhibitory effect in formation of metabolic intermediate complex between Cytochrome P450 and racemic compound 2 initially, on pre-incubation with compound at 150 uM. It counts as ADME, Oryctolagus cuniculus. Particulars: rabbit.
For data set [12], the target named is T1, Cytochrome P450 2C19. The experiment in a line: Inhibitory effect in formation of metabolic intermediate complex between Cytochrome P450 and racemic compound 2 initially, on pre-incubation with compound at 300 uM. It counts as ADME, Oryctolagus cuniculus. As to conditions: rabbit.
Data set [13] has as its target T1, Cytochrome P450 2C19. The data set is described as follows: Inhibitory effect in formation of metabolic intermediate complex between Cytochrome P450 and racemic compound 2 initially, on pre-incubation with compound at 30 uM. It counts as ADME, Oryctolagus cuniculus. Particulars: rabbit.
Data set [14] deals with T1, Cytochrome P450 2C19. The experiment in a line: Inhibitory effect in formation of metabolic intermediate complex between Cytochrome P450 and racemic 2 initially, on pre-incubation with Racemic compound 2 (300 uM) at 300 uM. It counts as ADME, Oryctolagus cuniculus. Particulars: rabbit.
Data set [15] concerns the target T1, Cytochrome P450 2C19. The experiment in a line: Inhibitory effect in formation of metabolic intermediate complex between Cytochrome P450 and racemic compound 2 at extent, on pre-incubation with compound at 300 uM. Type of data set: ADME, Oryctolagus cuniculus. Particulars: rabbit.
Data set [16] addresses T1, Cytochrome P450 2C19. The experiment in a line: Inhibitory effect in formation of metabolic intermediate complex between Cytochrome P450 and racemic compound 2 at extent, on pre-incubation with compound at 30 uM. It counts as ADME, Oryctolagus cuniculus. As to conditions: rabbit.
The target in data set [17] is T1, Cytochrome P450 2C19. The experiment in a line: Inhibitory effect in formation of metabolic intermediate complex between Cytochrome P450 and racemic 2 at extent, on preincubation with Racemic compound 2 (300 uM) at 30 uM. It counts as ADME, Oryctolagus cuniculus. Particulars: rabbit. In a few lines:
as §2

The target in data set [18] is T1, Cytochrome P450 2C19. The data set is described as follows: Inhibitory effect in formation of metabolic intermediate complex between Cytochrome P450 and racemic compound 2 at extent, on pre-incubation with Racemic 2 (300 uM) at 150 uM. Type of data set: ADME, Oryctolagus cuniculus. As to conditions: rabbit.
Data set [19] addresses T1, Cytochrome P450 2C19. The data set is described as follows: Inhibitory effect in formation of metabolic intermediate complex between Cytochrome P450 and racemic compound 2 at extent, on pre-incubation with Racemic 2 (300 uM) at 300 uM. As to conditions: rabbit. Type of data set: ADME, Oryctolagus cuniculus.
For data set [20], the target named is T1, Cytochrome P450 2C19. The data set is described as follows: Inhibitory effect in formation of metabolic intermediate complex between Cytochrome P450 and racemic compound 2 at extent, on preincubation with compound at 150 uM. It counts as ADME, Oryctolagus cuniculus. As to conditions: rabbit.

The source of these data is ChEMBL document CHEMBL1121797, “Studies on chiral interactions of 1-(2,5-dimethoxy-4-methylphenyl)-2-aminopropane and the corresponding N-hydroxy metabolites with cytochrome P-450” (J Med Chem, 1981).

Consider `COc1cc(C[C@@H](C)N)c(OC)cc1C.COc1cc(C[C@H](C)N)c(OC)cc1C`, for which the Rate in data set [1] is 4.8; in data set [2], 1.6; in [3], 1.8; in data set [4], 1.2. In addition, the Extent in data set [5] stood at 30. The molecule further registered a Lag time in data set [6] of 138 s.

With `COc1cc(C[C@@H](C)N)c(OC)cc1C`, the Rate in [1] stood at 17.1; in data set [2], 6.1; in data set [3], 5.2; in data set [4] it was 5.5; in data set [7], 17.5; on Cytochrome P450 2C19 [10], 183. Further, the Rate on Cytochrome P450 2C19 [11] amounted to 6.1; at Cytochrome P450 2C19 [12] it was 5.8; on Cytochrome P450 2C19 [13], 5.2; on Cytochrome P450 2C19 [14] it was 160. Further, the Extent in data set [5] is recorded as 78; in data set [8], 23; on Cytochrome P450 2C19 [15] it was 23; on Cytochrome P450 2C19 [16], 21; on Cytochrome P450 2C19 [17], 131; at Cytochrome P450 2C19 [18] it was 116. Also, the Extent at Cytochrome P450 2C19 [19] came to 105; at Cytochrome P450 2C19 [20], 25. For the same molecule, the Kd on Cytochrome P450 2C19 [9] worked out at 18 µM. Besides, the Lag time in data set [6] was 14 s.
